Measurements as given in ChEMBL document CHEMBL4393735, “Molecular modelling, synthesis, and biological evaluations of a 3,5-disubstituted isoxazole fatty acid analogue as a PPARα-selective agonist” (Bioorg Med Chem, 2019).
Calls of active or inactive are those of the source.

Assays:
COS-1 = assay: Cytotoxicity against African green monkey COS1 cells assessed as reduction in cell viability at 10^-3 M by XTT based assay relative to control; conditions: chlorocebus aethiops, cos-1, 1000 µM
Summary of the method: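 COS-1 cells were treated across the same concentration series as the GAL4 dose-response runs. Cytotoxicity was measured as LDH released into medium (absorbance 492/750 nm) and by XTT viability assay (absorbance 450/690 nm). Results expressed relative to control.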

[1] = target: T1, Peroxisome proliferator-activated receptor gamma (Homo sapiens, UniProt P37231); assay: Agonist activity at full length human FLAG-tagged GAL4-DBD fused PPARgamma LBD (205 to 505 residues) expressed in COS1 cells measured after 18 hrs by dual luciferase reporter gene assay; type: cell-based
T1 sequence (P37231 whole entry): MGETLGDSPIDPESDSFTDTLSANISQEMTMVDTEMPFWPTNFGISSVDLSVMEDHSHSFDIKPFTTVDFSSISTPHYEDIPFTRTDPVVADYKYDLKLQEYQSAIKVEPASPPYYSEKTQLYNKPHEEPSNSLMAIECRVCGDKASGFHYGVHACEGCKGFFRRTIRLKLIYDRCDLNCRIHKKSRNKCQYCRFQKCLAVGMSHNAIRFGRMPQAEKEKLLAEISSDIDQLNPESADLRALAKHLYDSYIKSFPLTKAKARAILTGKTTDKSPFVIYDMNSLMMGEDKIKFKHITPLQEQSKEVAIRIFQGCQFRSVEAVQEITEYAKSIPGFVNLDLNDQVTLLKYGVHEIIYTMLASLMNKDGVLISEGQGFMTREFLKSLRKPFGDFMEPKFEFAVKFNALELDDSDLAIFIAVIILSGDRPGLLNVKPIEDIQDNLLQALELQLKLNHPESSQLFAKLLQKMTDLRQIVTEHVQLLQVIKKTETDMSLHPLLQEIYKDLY
Summary of the method: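 Dose-response in COS-1 cells transfected with GAL4-DBD–human PPARα or PPARγ LBD, a 5×UAS-SV40 firefly reporter and pRL-CMV. Cells were treated with increasing concentrations in 0.1% DMSO (final) 6 h post-transfection, then for 18 h. Firefly/Renilla ratio, normalized to GAL4-only activity. EC50 was taken from a sigmoidal dose-response fit. At least three independent transfections in quadruplicate.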

[2] = target: T2, Peroxisome proliferator-activated receptor delta (Homo sapiens) (UniProt Q03181); assay: Agonist activity at full length human GAL4-DBD fused PPARdelta LBD expressed in COS1 cells at 25 to 50 uM measured after 18 hrs by dual luciferase reporter gene assay; type: cell-based
T2 sequence (whole entry): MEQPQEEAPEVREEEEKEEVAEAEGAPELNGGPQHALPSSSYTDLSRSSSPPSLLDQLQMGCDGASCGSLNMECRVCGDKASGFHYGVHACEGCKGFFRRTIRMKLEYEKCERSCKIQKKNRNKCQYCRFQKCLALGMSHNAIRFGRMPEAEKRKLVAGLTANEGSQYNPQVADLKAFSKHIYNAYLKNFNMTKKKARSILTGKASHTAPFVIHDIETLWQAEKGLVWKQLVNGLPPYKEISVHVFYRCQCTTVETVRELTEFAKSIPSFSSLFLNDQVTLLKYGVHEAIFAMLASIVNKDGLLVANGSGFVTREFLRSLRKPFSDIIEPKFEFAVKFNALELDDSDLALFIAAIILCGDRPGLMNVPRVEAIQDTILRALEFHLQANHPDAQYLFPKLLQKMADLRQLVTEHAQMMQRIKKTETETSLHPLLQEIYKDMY
Summary of the method: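 COS-1 cells were transfected using Lipofectamine 2000 with GAL4-DBD–human NR-LBD plasmid, a 5×UAS-SV40 firefly luciferase reporter and pRL-CMV. After 6 h, cells were treated with 0, 25 or 50 μM in 0.1% DMSO (final) for 18 h. Firefly signal was normalized to Renilla, then to DMSO control and GAL4-only. Three biological replicates in quadruplicate, mean ± SEM, two-way ANOVA with Bonferroni.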

[3] = target: T3, Peroxisome proliferator-activated receptor alpha (Homo sapiens) (UniProt Q07869); assay: Agonist activity at PPARalpha in human Huh7 cells assessed as SREBF1 mRNA expression at 50 uM measured after 18 hrs by qRT-PCR analysis; type: cell-based
T3 sequence (whole entry): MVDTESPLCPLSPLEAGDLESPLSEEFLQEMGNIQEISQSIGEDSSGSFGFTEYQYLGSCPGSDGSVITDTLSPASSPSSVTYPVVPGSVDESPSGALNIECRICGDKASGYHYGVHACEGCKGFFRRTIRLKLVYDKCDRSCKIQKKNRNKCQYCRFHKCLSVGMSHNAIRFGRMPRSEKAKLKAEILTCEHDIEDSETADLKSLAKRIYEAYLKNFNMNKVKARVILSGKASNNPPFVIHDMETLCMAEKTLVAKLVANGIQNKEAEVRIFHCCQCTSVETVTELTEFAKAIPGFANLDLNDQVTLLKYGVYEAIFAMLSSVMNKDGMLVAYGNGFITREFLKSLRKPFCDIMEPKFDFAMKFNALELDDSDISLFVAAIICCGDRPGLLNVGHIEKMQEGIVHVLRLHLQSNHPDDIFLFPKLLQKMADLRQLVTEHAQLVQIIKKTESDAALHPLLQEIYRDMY
Summary of the method: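 Treatment for 18 h at 50 μM (or 1 μM for the 1 μM agents), DMSO vehicle. Harvested for qPCR. mRNA normalized to TBP by the comparative threshold method, expressed relative to DMSO control. Two biological replicates run in duplicate, mean ± SEM. Primary hepatocytes came from male C57BL/6N mice aged 7–8 weeks, isolated by portal-vein perfusion and digestion, seeded on collagen I and used on day 2. HuH-7 cells were kept in DMEM with 10% FBS and ITS.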

[4] = target: T3, Peroxisome proliferator-activated receptor alpha (Homo sapiens); assay: Agonist activity at full length human FLAG-tagged GAL4-DBD fused PPARalpha LBD (168 to 468 residues) expressed in COS1 cells transfected with hRXRalpha and hCPT1A-driven reporter assessed as increase in CPT1A mRNA level at 50 uM measured after 18 hrs by dual luciferase reporter gene assay; type: cell-based
Summary of the method: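 COS-1 cells were transfected with full-length human PPARα (or PPARγ) plus RXRα expression plasmids, with a wild-type or PPRE-mutated CPT1A-intronic (or PLIN1) luciferase reporter and pRL-CMV. Cells were treated with 50 μM in 0.1% DMSO (final) for 18 h. Dual-luciferase read-out normalized to DMSO control. Three biological replicates in quadruplicate, mean ± SEM.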

SGBS [5] = assay: Upregulation of FABP4 gene expression in human preadipocyte derived from Simpson-Golabi-Behmel syndrome (SGBS) patient at 25 uM measured for 12 days by qRT-PCR analysis; type: functional, cell-based
Summary of the method: (§1)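 SGBS cells were differentiated with serum-free induction medium containing 25 μM test agent, 2 μM rosiglitazone or 0.1% DMSO from day 0. IBMX and dexamethasone were removed on day 4 and medium was renewed on day 8. RNA was taken on days 0, 4, 8 and 12 for qPCR, normalized to TBP and to day 0. At least three biological replicates in duplicate, two-way ANOVA with Bonferroni.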

SGBS [6] = assay: Upregulation of PLIN1 gene expression in human preadipocyte derived from Simpson-Golabi-Behmel syndrome (SGBS) patient at 25 uM measured for 12 days by qRT-PCR analysis; type: functional, cell-based; summary of the method: as §1

CCCCCCCc1cc(CCCCCC(=O)O)no1
Activity (COS-1): 40% | EC50 [1]: 2000 µM | Activity [2]: inactive | Activity [3]: inactive | Activity [4]: Active | Activity (SGBS [5]): Active | Activity (SGBS [6]): Active
